From ChEMBL document CHEMBL1140164, “Isosorbide-2-carbamate esters: potent and selective butyrylcholinesterase inhibitors” (J Med Chem, 2008)
The source made the active and inactive calls. The calls are words filed in the database; no cut-off is given here.

Columns and labels:
Cholinesterase [1] = molecular target: T1, Cholinesterase (Homo sapiens, UniProt P06276); assay: Inhibition of human plasma BuchE by Ellman's method; format: cell-free
Cholinesterase [2] = molecular target: T1, Cholinesterase; assay: Inhibition of human plasma BuchE at 100 uM by Ellman's method; format: cell-free
Outline: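 Ellman assay using human plasma (or purified plasma BuChE) in phosphate buffer pH 8.0 with DTNB (0.5 mM solution); 30 min enzyme–inhibitor preincubation, then BTCI (0.5 mM solution) added and rate read at 405 nm over 5 min. Percent inhibition determined at 100 µM inhibitor; triplicate.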

[3] = molecular target: Acetylcholinesterase (Electrophorus electricus) (UniProt O42275); assay: Inhibition of electric eel AchE at 100 uM by Ellman's method
Outline: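 Ellman assay with electric eel AChE and ATCI as substrate, phosphate buffer pH 8.0, DTNB (0.5 mM solution). Enzyme and inhibitor incubated 30 min before substrate addition; absorbance read at 405 nm over 5 min. […] Triplicate.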

[4] = Selectivity ratio of IC50 for electric eel AchE to IC50 for human plasma BuchE
Acetylcholinesterase [5] = molecular target: Acetylcholinesterase (Electrophorus electricus, UniProt O42275); assay: Inhibition of electric eel AchE by Ellman's method
Homo sapiens = organism: Homo sapiens; assay: Selectivity ratio of IC50 for human erythrocyte AchE to IC50 for human plasma BuchE
Cholinesterase [6] = molecular target: T1, Cholinesterase; assay: Inhibition of human plasma BuchE in presence of edrophonium by carbamylation assay; format: cell-free
Outline: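 Carbamylation time course with purified human plasma BuChE (1.2 × 10^-3 mg/mL) and inhibitor at 1 mM in the presence of 5 mM edrophonium; activity sampled over 60 min preincubation, measured with DTNB 0.3 mM and substrate at 412 nm for 5 min.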

Acetylcholinesterase [7] = molecular target: Acetylcholinesterase (Homo sapiens, UniProt P22303); assay: Inhibition of human erythrocyte AchE by Ellman's method
Plasma = assay: Stability in 50% human plasma assessed as drug hydrolysis at 10 to 100 uM by HPLC; format: ADME, cell-free
Outline: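 Pooled citrated human venous plasma diluted with pH 7.4 phosphate buffer to 50%, showing normal adult BuChE activity. Compound added in acetonitrile and incubated at 37 °C. Aliquots taken at intervals, quenched in 2% ZnSO4·7H2O in MeCN-H2O (1:1) plus acetonitrile, vortexed and centrifuged. Supernatant analysed by reversed-phase HPLC with a gradient of pH 2.5 phosphate buffer:acetonitrile, 50:50 to 20:80 over 20 min.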

Cholinesterase [8] = molecular target: T1, Cholinesterase; assay: Inhibition of human plasma BuchE using variable substrate levels by carbamylation assay; format: cell-free
Outline: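 Time-course carbamylation with purified human plasma BuChE (1.2 × 10^-3 mg/mL), fixed inhibitor concentration, substrate varied 0.5-10 mM; preincubation sampled at 0-60 min intervals, then DTNB 0.3 mM plus substrate added and read at 412 nm for 5 min. Data plotted as ln E/E_T versus time.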

Cholinesterase [9] = molecular target: T1, Cholinesterase; assay: Inhibition of human plasma BuchE after 60 mins by carbamylation assay; format: cell-free
Outline: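 Purified human plasma BuChE (1.2 × 10^-3 mg/mL) preincubated with inhibitor in buffer in a cuvette for up to 60 min, readings at 0, 5, 10, 20, 30, 40, 50, 60 min; DTNB 0.3 mM and substrate then added, reaction followed at 412 nm for 5 min.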

Acetylcholinesterase (Electrophorus electricus, UniProt O42275), sequence (O42275 whole entry): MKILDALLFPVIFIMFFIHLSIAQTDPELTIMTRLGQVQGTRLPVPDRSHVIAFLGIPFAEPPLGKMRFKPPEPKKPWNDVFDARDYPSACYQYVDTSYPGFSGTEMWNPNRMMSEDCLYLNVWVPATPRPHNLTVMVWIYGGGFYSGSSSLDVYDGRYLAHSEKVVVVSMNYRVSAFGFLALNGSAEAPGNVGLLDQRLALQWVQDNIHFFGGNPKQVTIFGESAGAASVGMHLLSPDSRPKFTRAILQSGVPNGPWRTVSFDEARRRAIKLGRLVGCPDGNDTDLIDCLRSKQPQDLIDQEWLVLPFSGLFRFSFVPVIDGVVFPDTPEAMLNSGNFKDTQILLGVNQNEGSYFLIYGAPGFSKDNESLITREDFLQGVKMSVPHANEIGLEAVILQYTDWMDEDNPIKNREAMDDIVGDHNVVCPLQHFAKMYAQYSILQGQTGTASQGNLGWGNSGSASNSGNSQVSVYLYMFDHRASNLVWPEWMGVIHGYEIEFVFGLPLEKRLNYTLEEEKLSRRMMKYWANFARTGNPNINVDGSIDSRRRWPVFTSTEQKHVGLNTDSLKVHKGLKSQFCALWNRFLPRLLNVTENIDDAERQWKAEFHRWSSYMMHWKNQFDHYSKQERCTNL
Acetylcholinesterase (Electrophorus electricus), sequence (O42275 24-633 limits assumed): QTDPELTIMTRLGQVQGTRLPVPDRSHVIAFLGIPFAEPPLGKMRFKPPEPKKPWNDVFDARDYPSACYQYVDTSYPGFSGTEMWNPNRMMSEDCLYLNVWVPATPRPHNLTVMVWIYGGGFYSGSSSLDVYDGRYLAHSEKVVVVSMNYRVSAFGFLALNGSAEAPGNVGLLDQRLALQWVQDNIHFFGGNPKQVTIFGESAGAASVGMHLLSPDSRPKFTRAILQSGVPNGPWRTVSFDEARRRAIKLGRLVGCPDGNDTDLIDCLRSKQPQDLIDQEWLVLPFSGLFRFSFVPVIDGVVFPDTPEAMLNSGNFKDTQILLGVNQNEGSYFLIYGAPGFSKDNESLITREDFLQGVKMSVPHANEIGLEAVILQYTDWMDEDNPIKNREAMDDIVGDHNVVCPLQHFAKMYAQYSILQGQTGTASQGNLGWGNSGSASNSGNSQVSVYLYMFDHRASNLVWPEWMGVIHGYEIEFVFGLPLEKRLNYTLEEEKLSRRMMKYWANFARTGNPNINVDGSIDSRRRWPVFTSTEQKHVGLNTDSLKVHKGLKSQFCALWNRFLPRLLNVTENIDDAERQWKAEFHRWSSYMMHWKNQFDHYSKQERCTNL
T1 sequence (P06276 whole entry): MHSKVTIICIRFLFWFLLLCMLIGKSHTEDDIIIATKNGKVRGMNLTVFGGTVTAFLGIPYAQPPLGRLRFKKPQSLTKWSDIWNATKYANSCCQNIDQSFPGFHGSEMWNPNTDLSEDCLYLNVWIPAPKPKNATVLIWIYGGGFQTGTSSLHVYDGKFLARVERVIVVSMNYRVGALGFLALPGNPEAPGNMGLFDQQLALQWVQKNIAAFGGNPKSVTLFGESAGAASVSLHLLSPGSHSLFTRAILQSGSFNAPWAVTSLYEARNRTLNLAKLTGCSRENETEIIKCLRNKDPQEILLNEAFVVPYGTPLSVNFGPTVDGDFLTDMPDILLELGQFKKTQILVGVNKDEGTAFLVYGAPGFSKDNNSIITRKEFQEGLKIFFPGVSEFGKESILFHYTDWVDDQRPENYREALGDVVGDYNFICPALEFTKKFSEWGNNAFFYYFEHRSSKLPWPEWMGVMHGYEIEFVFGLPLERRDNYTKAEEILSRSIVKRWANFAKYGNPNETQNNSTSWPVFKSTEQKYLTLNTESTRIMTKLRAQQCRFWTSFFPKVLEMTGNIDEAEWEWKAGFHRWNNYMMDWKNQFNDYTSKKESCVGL
Acetylcholinesterase (Homo sapiens, UniProt P22303), sequence (P22303 whole entry): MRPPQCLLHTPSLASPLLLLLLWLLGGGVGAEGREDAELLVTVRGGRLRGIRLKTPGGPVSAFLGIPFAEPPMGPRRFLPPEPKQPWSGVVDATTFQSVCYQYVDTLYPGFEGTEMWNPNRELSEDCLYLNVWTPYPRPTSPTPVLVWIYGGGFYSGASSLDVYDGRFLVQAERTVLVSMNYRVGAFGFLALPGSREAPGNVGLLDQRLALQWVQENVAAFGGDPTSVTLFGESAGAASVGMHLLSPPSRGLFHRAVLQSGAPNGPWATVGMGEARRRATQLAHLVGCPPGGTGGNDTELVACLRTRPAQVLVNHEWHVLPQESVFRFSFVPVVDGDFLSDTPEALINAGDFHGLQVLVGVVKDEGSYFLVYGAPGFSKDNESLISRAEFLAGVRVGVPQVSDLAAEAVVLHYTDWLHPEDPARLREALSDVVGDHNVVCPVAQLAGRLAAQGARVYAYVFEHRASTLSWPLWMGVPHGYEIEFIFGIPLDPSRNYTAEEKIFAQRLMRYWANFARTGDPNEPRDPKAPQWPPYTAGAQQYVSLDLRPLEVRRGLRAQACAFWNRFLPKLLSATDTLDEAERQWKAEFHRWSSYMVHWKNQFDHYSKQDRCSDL

Structure (SMILES) | IC50 (Cholinesterase [1]) | inhibition (Cholinesterase [2]) | inhibition [3] | Ratio IC50 [4] | IC50 (Acetylcholinesterase [5]) | also measured
CCNC(=O)O[C@H]1CO[C@H]2[C@@H]1OC[C@H]2O[N+](=O)[O-] | 3.9 µM | 73% | 1% |  |  | 
CCCCNC(=O)O[C@H]1CO[C@H]2[C@@H]1OC[C@H]2O[N+](=O)[O-] | 0.894 µM | 92% | 32% | 1610 | 1440 µM | 
O=C(NCc1ccccc1)O[C@H]1CO[C@H]2[C@@H]1OC[C@H]2OC(=O)c1ccccc1 | 0.0043 µM | 99% | 21% | 63300 | 273 µM | Ratio IC50 (Homo sapiens): 51000; Activity (Cholinesterase [6]): inactive; IC50 (Acetylcholinesterase [7]): 221 µM; Stability (Plasma): Stable; Activity (Cholinesterase [8]): Dose-dependent effect
O=C(NCc1ccccc1)O[C@H]1CO[C@H]2[C@@H]1OC[C@H]2OC(=O)c1cccnc1 | 0.057 µM | 99% | 33% | 1750 |  | 
CCC(C)NC(=O)O[C@H]1CO[C@H]2[C@@H]1OC[C@H]2OC(=O)c1ccccc1 (some centres not stated) | 0.072 µM | 99% | 31% | 1390 |  | 
O=C(Nc1ccccc1Cl)O[C@H]1CO[C@H]2[C@@H]1OC[C@H]2O[N+](=O)[O-] |  | 11% | 24% |  |  | 
O=C(Nc1cccc(C(F)(F)F)c1)O[C@H]1CO[C@H]2[C@@H]1OC[C@H]2O[N+](=O)[O-] |  | 10% | 12% |  |  | 
CNC(=O)O[C@H]1CO[C@H]2[C@@H]1OC[C@H]2O[N+](=O)[O-] | 5.1 µM | 82% | 67% |  | 17.2 µM | 
CC(C)NP(=O)(NC(C)C)OP(=O)(NC(C)C)NC(C)C [TETRAISOPROPYL PYROPHOSPHORAMIDE] |  |  |  |  | 2.5 µM | 
CCCNC(=O)O[C@H]1CO[C@H]2[C@@H]1OC[C@H]2O[N+](=O)[O-] | 0.639 µM | 93% | 1% | 2380 | 1520 µM | 
O=C(NCc1ccccc1)O[C@H]1CO[C@H]2[C@@H]1OC[C@H]2OC(=O)OS(=O)(=O)C(F)(F)F | 0.359 µM |  |  |  |  | 
O=C(NCc1ccccc1)O[C@H]1CO[C@H]2[C@@H]1OC[C@H]2OC(=O)c1ccc2ccccc2c1 | 0.032 µM | 100% | 80% | 1370 | 43.4 µM | 
O=C(NCc1ccccc1)O[C@H]1CO[C@H]2[C@@H]1OC[C@H]2OC(=O)C1CC1 | 0.334 µM | 97% | 55% | 300 |  | 
O=C(NCc1ccccc1)O[C@H]1CO[C@H]2[C@@H]1OC[C@H]2OC(=O)c1ccncc1 | 0.088 µM | 97% | 24% |  |  | 
O=C(Nc1cccc(Cl)c1)O[C@H]1CO[C@H]2[C@@H]1OC[C@H]2O[N+](=O)[O-] |  | 11% | 24% |  |  | 
O=C(Nc1ccc(Cl)c(Cl)c1)O[C@H]1CO[C@H]2[C@@H]1OC[C@H]2O[N+](=O)[O-] |  | 28% | 78% |  | 9.9 µM | 
O=C(/C=C/c1ccccc1)O[C@@H]1CO[C@H]2[C@@H]1OC[C@@H]2OC(=O)NCc1ccccc1 | 0.137 µM | 96% | 82% | 729 | 55.9 µM | 

Structure (SMILES) | IC50 (Cholinesterase [1]) | inhibition (Cholinesterase [2]) | inhibition [3] | Ratio IC50 [4] | IC50 (Acetylcholinesterase [5]) | also measured
CC(=O)O[C@@H]1CO[C@H]2[C@@H]1OC[C@@H]2OC(=O)NCc1ccccc1 | 4.1 µM | 97% | 12% | > 25 |  | 
O=C(NCc1ccccc1)O[C@H]1CO[C@H]2[C@@H]1OC[C@H]2OC(=O)c1ccc(-c2ccccc2)cc1 | 0.012 µM | 99% | 89% | 4190 | 51.6 µM | 
O=C(NCc1ccccc1)O[C@H]1CO[C@H]2[C@@H]1OC[C@H]2OC(=O)c1cccc2ccccc12 | 0.028 µM | 99% | 86% | 1340 | 37.6 µM | 
O=C(NCc1ccccc1)O[C@H]1CO[C@H]2[C@@H]1OC[C@H]2O[N+](=O)[O-] | 0.051 µM | 96% | 35% | > 2000 |  | IC50 (Cholinesterase [9]): 0.0036 µM
Cc1ccc(S(=O)(=O)C(=O)O[C@@H]2CO[C@H]3[C@@H]2OC[C@@H]3OC(=O)NCc2ccccc2)cc1 |  | 25% | 66% |  |  | 
CS(=O)(=O)OC(=O)O[C@@H]1CO[C@H]2[C@@H]1OC[C@@H]2OC(=O)NCc1ccccc1 |  | 9.8% | 3% |  |  | 
C=CC[N+](C)(C)c1ccc(CCC(=O)CCc2ccc([N+](C)(C)CC=C)cc2)cc1 |  |  |  |  | 0.063 µM | 
CCC(=O)O[C@@H]1CO[C@H]2[C@@H]1OC[C@@H]2OC(=O)NCc1ccccc1 | 0.98 µM | 97% | 5% | > 100 |  | 
CNC(=O)O[C@H]1CO[C@H]2[C@@H]1OC[C@H]2OC(=O)c1ccccc1 | 0.669 µM | 93% | 54% | 150 |  | 
O=C(NCc1ccccc1)O[C@H]1CO[C@H]2[C@@H]1OC[C@H]2O | 3.7 µM | 95% | 15% | > 27 |  | 
CCCCCCc1ccc(C(=O)O[C@@H]2CO[C@H]3[C@@H]2OC[C@@H]3OC(=O)NCc2ccccc2)cc1 | 2.8 µM |  |  |  |  | 
O=C(NCc1ccccc1)O[C@H]1CO[C@H]2[C@@H]1OC[C@H]2OC(=O)C1CCCC1 | 0.006 µM | 99% | 88% | 9380 | 56.3 µM | 
O=C(/C=C/c1ccc(O)cc1)O[C@@H]1CO[C@H]2[C@@H]1OC[C@@H]2OC(=O)NCc1ccccc1 | 0.073 µM | 100% | 81% | 821 | 60.4 µM | 
CCCCC(=O)O[C@@H]1CO[C@H]2[C@@H]1OC[C@@H]2OC(=O)NCc1ccccc1 | 0.7 µM | 95% | 4% | > 142 |  | 
O=C(NC1CCCCC1)O[C@H]1CO[C@H]2[C@@H]1OC[C@H]2O[N+](=O)[O-] | 2.5 µM | 99% | 30% | > 40 |  | 
O=C(Nc1ccc(Cl)c(Cl)c1)O[C@H]1CO[C@H]2[C@@H]1OC[C@H]2OC(=O)c1ccccc1 |  | 38% | 70% |  |  | 
O=C(Nc1ccccc1)O[C@H]1CO[C@H]2[C@@H]1OC[C@H]2O[N+](=O)[O-] |  | 37% | 23% |  |  | 
